The values below come from ChEMBL document CHEMBL6121049, “Discovery of Orally Available Prodrugs of Itaconate and Derivatives” (J Med Chem, 2025).

Series [1] can be described thus: Chemical stability in pH 1.2 assessed as compound remaining at 10 uM measured after 1 hrs by LC-MS/MS analysis. It counts as physicochemical. The settings on record: buffer, pH 1.2, 1 h. In short, it runs like this: (§1)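 Compounds incubated in buffers at pH 1.2, 4.5 or 7.4 at 37 °C for 1 h; prodrug disappearance followed by LC–MS/MS as % remaining.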
The nature of series [2]: Metabolic stability in human skin homogenate assessed as compound remaining at 10 uM measured after 1 hrs by LC-MS analysis. It counts as ADME, tissue-based, Skin of body. The conditions noted are these: tissue homogenate.
Series [3] is described as follows: Chemical stability in pH 4.5 assessed as compound remaining at 10 uM measured after 1 hrs by LC-MS/MS analysis. It counts as physicochemical. The conditions noted are these: buffer, pH 4.5, 1 h. In short, it runs like this: as §1
Series [4] in a line: Permeability of the compound at pH 7.4 incubated for 4 hrs by PAMPA-GIT assay. It counts as ADME. The settings on record: pH 7.4, 4 h. A digest of the protocol:
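PAMPA-GIT sandwich: acceptor filter coated with GIT-0 lipid; donor holds 10 μM compound in pH 7.4 buffer with 0.2% DMSO, acceptor pH 7.4 sink buffer; 4 h at room temperature; both compartments sampled by LC-MS/MS; effective permeability Pe calculated with membrane retention correction.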
(In PAMPA a lipid-coated filter parts donor from acceptor wells.)

Series [5] can be described thus: Metabolic stability in human plasma assessed as compound remaining at 10 uM measured after 1 hrs by LC-MS analysis. It counts as ADME, cell-free. A digest of the protocol:
(§2)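 Prodrugs (10 μM) spiked into mouse or human plasma, shaken at 37 °C; samples at 0 and 60 min quenched in cold acetonitrile with losartan internal standard, centrifuged, diluted, run by LC-HRMS; % remaining from analyte/IS peak-area ratio.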

Series [6] can be described thus: Metabolic stability in mouse skin homogenate assessed as compound remaining at 10 uM measured after 1 hrs by LC-MS analysis. It counts as ADME, tissue-based, Skin of body. The settings on record: tissue homogenate.
Series [7] in a line: Metabolic stability in mouse plasma assessed as compound remaining at 10 uM measured after 1 hrs by LC-MS analysis. It counts as ADME, cell-free. A digest of the protocol:
as §2

Series [8] in a line: Chemical stability in pH 7.4 assessed as compound remaining at 10 uM measured after 1 hrs by LC-MS/MS analysis. It counts as physicochemical. The settings on record: buffer, pH 7.4, 1 h. In short, it runs like this: as §1
Series [9] relates to NHEK. The series can be described thus: Effect on TLR3 mRNA expression in NHEK cells at 500 uM preincubated for 2 days and measured after 24 hrs by TaqMan RTPCR analysis. It counts as functional, cell-based. The settings on record: Homo sapiens, time 2.0 day. For orientation: Real-time PCR tracks product formation cycle by cycle.
The test system of series [10] is NHEK. The series can be described thus: Effect on IL-6 expression in NHEK cells at 500 uM preincubated for 2 days and measured after 24 hrs by TaqMan RTPCR analysis. It counts as functional, cell-based. The conditions noted are these: Homo sapiens, time 2.0 day.
Series [11] in a line: Immunomodulatory activity in NHEK cells assessed as inhibition of IFN-gamma induced CXCL10 expression at 100 uM by TaqMan RTPCR analysis relative to control. It counts as functional. The settings on record: Homo sapiens. A digest of the protocol:
(§3)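 Primary human keratinocytes seeded, held overnight at 37 °C, 5% CO2, then stimulated with Poly(I:C) 50 μg/mL plus IFNγ 5 ng/mL, with or without prodrug at 1, 10, 30 or 100 μM; gene induction measured at 8 h.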

The subject of series [12] is NHEK. The series can be described thus: Immunomodulatory activity in NHEK cells assessed as inhibition of Poly(I:C)/IFN-gamma induced IL-1 beta expression at 100 uM by TaqMan RTPCR analysis. It counts as functional, cell-based. The settings on record: Homo sapiens. In short, it runs like this: as §3
A short description of series [13]: Immunomodulatory activity in NHEK cells assessed as inhibition of IFN-gamma induced CXCL11 expression at 100 uM by TaqMan RTPCR analysis relative to control. It counts as functional. The conditions noted are these: Homo sapiens. In short, it runs like this:
as §3

The nature of series [14]: Cytotoxicity against NHEK cells assessed as cell viability at 100 uM measured after 8 hrs by CellTiter-Glo assay relative to control. The conditions noted are these: human. It counts as toxicity, cell-based. In short, it runs like this:
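Primary normal human epidermal keratinocytes, expanded and seeded, exposed to 1, 10, 30 or 100 μM for 8 h; viability by CellTiter-Glo luminescence as % viable.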
In general terms: ATP-based viability assays read luminescence as a measure of living cells.

Calls of active or inactive are those of the source. The rule behind the calls is not given here.

On to `C=C(CC(=O)OCOC(=O)C(C)(C)C)C(=O)O`, for which the Stability stood at 100% in series [1]; 40% in series [2]; 74% in series [3]; 83% in [5]; 14% in [6]; 3% in series [7]. Moreover, the Stability in [8] is recorded as 22%. Besides, in series [4], the permeability is 0.08 10^-6 cm/s.

Consider `C=C(CC(=O)OCCCOCCCCCCCCCCCCCCCC)C(=O)OC`, for which the Stability is listed as 109% in [1]; 101% in series [2]; 98% in series [3]; 90% in series [5]; 61% in series [6]; 89% in [7]. Moreover, in [8], the Stability came out at 97%.

For `C=C(CC(=O)OC)C(=O)OCc1oc(=O)oc1C`, the Stability in [1] is on record as 98%; in series [2], 76%; in series [3], 87%; in series [5], 0%; in series [6] it was 16%; in series [7], 0%. Moreover, the Stability in series [8] was 99%. Also, in [4], the permeability was 15.4 10^-6 cm/s.

Consider `C=C(CC(=O)OCc1oc(=O)oc1C)C(=O)OCc1oc(=O)oc1C`, for which the Stability in [1] is listed as 102%; in [2], 30%; in [3], 91%; in series [5] it was 0%; in series [6] it was 0%; in series [7] it was 0%. In series [8], the Stability is 91%. Also, the permeability in series [4] is 17 10^-6 cm/s.

Turning to `C=C(CC(=O)OC)C(=O)OCOC(=O)C(C)(C)C`, the Stability amounted to 99% in series [1]; 15% in series [2]; 109% in [3]; 0% in series [5]; 5.3% in [6]; 0% in series [7]. Further, in [8], the Stability came to 94%. The permeability in [4] is 33.2 10^-6 cm/s.

For the molecule `C=C(CC(=O)OC)C(=O)O`, the result in the series on NHEK [9] and in the series on NHEK [10] was inactive.

Consider `C=C(CC(=O)OCOC(=O)OC(C)C)C(=O)OC`, for which the Stability is 98% in series [1]; 0% in series [2]; 94% in series [3]; 0% in series [5]; 0% in [6]; 0% in series [7]. Further, the Stability in [8] was determined as 63%. In [4], the permeability was 29.3 10^-6 cm/s. In addition, the inhibition at 100 µM in series [11] and in series [13] was below 50% throughout. In addition, in the series on NHEK [12], the outcome was Active. Further, in series [14], the Activity is reported as above 80%.

For `C=C(CC(=O)OCCCOCCCCCCCCCCCCCCCC)C(=O)O`, the Stability in series [1] is listed as 91%; in series [2] it was 87%; in [3], 90%; in series [5], 68%; in series [6] it was 100%; in series [7], 92%. Further, the Stability in [8] is given as 65%. Besides, the permeability in series [4] is on record as 3.2 10^-6 cm/s.

`C=C(CC(=O)O)C(=O)O`: the outcome in the series on NHEK [9] and in the series with NHEK [10] was inactive.

`C=C(CC(=O)OCOC(=O)OC(C)C)C(=O)O`: the Stability is reported as 104% in series [1]; 29% in [2]; 79% in series [3]; 53% in series [5]; 4.9% in series [6]; 0% in series [7]. For the same molecule, the Stability in series [8] is 44%.

On to `C=C(CC(=O)OC)C(=O)OCCCOCCCCCCCCCCCCCCCC`, for which the Stability in series [1] was determined as 103%; in series [2], 94%; in series [3] it was 108%; in [5], 32%; in [6] it was 67%; in series [7], 44%. Also, the Stability in [8] was determined as 75%.

For the molecule `C=C(CC(=O)OCOC(=O)C(C)(C)C)C(=O)OC`, the Stability in [1] stood at 101%; in [2], 9.4%; in series [3], 104%; in [5] it was 0%; in [6], 0%; in series [7] it was 0%. In addition, the Stability in [8] was 86%. Further, the permeability in series [4] is reported as 35.2 10^-6 cm/s.

As to `C=C(CC(=O)OCc1oc(=O)oc1C)C(=O)OC`, the Stability in series [1] was 100%; in series [2], 56%; in series [3] it was 97%; in series [5], 0%; in [6] it was 0%; in series [7], 0%. Further, the Stability in series [8] is recorded as 69%. Moreover, the permeability in series [4] is 16.3 10^-6 cm/s.

Consider `C=C(CC(=O)OCc1oc(=O)oc1C)C(=O)O`, for which the Stability in series [1] came out at 109%; in series [2], 93%; in series [3], 88%; in series [5], 0%; in series [6] it was 74%; in series [7] it was 20%. For the same molecule, the Stability in [8] is recorded as 0%.

As for `C=C(CC(=O)OCOC(=O)C(C)(C)C)C(=O)OCOC(=O)C(C)(C)C`, the Stability in series [1] came out at 106%; in [2], 0%; in [3] it was 92%; in series [5] it was 0%; in series [6], 0%; in series [7] it was 0%. Further, in series [8], the Stability amounted to 104%. The permeability in series [4] is 35.8 10^-6 cm/s.

By inhibition is commonly meant the share of the control response that was lost under treatment.
